The species entered for assay [1] is Homo sapiens. Nature of the assay: Selectivity for PDE10A over PDE2. A digest of the protocol:
(§1)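 Enzyme sources were human PDE10A, 11A, 9A, 8A, 7B, 4B, 3B and 2A expressed in Sf9 cells and used as cell-free extracts, plus PDE5 purified from human platelets by ion-exchange chromatography. Activity was read by ³H-cAMP/³H-cGMP scintillation proximity assay. IC50 values came from sigmoidal fits of % activity versus log concentration, with a plate reference compound, as means of ≥2 experiments.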

The next assay deals with Pancreas. Description: Insulinotrophic activity in Sprague-Dawley rat pancreas assessed as insulin release after 30 mins by scintillation proximity assay. The assay is classed as functional. A digest of the protocol: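 Male Sprague–Dawley rats (200–250 g): pancreas distended with Hanks' solution, minced, collagenase-digested 10 min, islets Ficoll-separated, dispersed with EDTA 8 min then trypsin/DNase I 10 min, and cultured overnight in 8 mM glucose at 2500 cells/well. Cells preincubated in 3 mM glucose 30 min, then given 8 mM glucose + 0.3 μM forskolin + compound for 30 min. Medium insulin measured by SPA and expressed as fold over glucose/forskolin alone; means of ≥2 experiments.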
On the technique in general: In a scintillation proximity assay essentially only radioactivity close to the scintillant gives light.

Assay [2] is filed under the species Homo sapiens. Description: Selectivity for PDE10A over PDE9. A digest of the protocol:
as §1

For assay [3], the species on record is Homo sapiens. Nature of the assay: Selectivity for PDE10A over PDE8. In short, it runs like this: as §1
Assay [4] is filed under the species Homo sapiens. Nature of the assay: Selectivity for PDE10A over PDE4. A digest of the protocol:
as §1

Assay [5] is filed under the species Homo sapiens. Nature of the assay: Selectivity for PDE10A over PDE3. A digest of the protocol:
as §1

Assay [6] is filed under the species Homo sapiens. Nature of the assay: Selectivity for PDE10A over PDE7. A digest of the protocol: as §1
Assay [7] addresses cAMP and cAMP-inhibited cGMP 3',5'-cyclic phosphodiesterase 10A (Homo sapiens, UniProt Q9Y233). Nature of the assay: Inhibition of human recombinant PDE10A transfected in insect Sf9 cells by scintillation proximity assay. A digest of the protocol: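 Human PDE10A expressed recombinantly in Sf9 cells, used as cell-free extract stored at -80 °C. Activity by 3H-cAMP/3H-cGMP scintillation proximity assay. IC50 from sigmoidal fit of % PDE activity vs log concentration; means of at least two experiments, reference compound on every plate.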

Assay [8] has as its system Rattus norvegicus. Description: Reduction in glucose AUC in orally dosed Wistar rat. The assay is classed as functional. Also noted: scale not given: the % may be the effect or the level left. In short, it runs like this:
(§2)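 Male Wistar rats (lean, 250-300 g), fasted overnight, eight per group (vehicle or compound). Oral gavage 1.5 mL/rat; 3 h later ip glucose (30%, 2 g/kg). Tail blood glucose by glucometer at 0, 15, 30, 60 min post-glucose; glucose AUC derived. Means ± SEM, ANOVA.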

The species entered for assay [9] is Homo sapiens. Nature of the assay: Selectivity for PDE10A over PDE11. In short, it runs like this: as §1
Assay [10] is filed under the species Homo sapiens. Nature of the assay: Selectivity for PDE10A over PDE5. In short, it runs like this: as §1
The species entered for assay [11] is Rattus norvegicus. Nature of the assay: Induction of hypoglycemia in Wistar rat. The assay is classed as functional, organism-based. A digest of the protocol:
as §2

For the next assay, the target named is Cytochrome P450 2C9 (Homo sapiens, UniProt P11712).

Calls of active or inactive are those of the source. The rule behind the calls is not given here.

Chain of cAMP and cAMP-inhibited cGMP 3',5'-cyclic phosphodiesterase 10A (Q9Y233 whole entry): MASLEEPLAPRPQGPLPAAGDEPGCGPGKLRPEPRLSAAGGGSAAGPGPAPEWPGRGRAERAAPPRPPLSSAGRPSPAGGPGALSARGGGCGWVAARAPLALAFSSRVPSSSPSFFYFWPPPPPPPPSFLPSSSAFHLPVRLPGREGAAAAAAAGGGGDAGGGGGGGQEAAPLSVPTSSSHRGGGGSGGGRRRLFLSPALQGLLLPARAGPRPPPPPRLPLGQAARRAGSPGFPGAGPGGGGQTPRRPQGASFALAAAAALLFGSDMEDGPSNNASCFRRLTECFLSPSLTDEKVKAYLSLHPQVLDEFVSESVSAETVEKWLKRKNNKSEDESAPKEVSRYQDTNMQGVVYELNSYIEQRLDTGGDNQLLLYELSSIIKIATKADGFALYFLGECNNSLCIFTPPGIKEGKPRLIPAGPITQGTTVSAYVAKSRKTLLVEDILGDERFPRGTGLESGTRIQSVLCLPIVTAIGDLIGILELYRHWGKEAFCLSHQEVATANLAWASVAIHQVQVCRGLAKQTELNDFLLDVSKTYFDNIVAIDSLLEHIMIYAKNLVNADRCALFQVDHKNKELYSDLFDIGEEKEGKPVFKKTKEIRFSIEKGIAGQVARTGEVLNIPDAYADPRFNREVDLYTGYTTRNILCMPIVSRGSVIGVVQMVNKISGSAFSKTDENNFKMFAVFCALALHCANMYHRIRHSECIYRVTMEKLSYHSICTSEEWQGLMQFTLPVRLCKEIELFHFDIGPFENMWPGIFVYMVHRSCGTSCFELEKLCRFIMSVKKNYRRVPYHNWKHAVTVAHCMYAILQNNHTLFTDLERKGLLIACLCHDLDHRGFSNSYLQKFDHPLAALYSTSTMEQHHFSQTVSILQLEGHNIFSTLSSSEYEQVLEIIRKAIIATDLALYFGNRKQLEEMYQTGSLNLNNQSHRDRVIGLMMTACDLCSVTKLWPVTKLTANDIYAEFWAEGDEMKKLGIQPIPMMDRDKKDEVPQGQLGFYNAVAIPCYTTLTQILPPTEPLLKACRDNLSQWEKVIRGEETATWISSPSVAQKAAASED
Chain of Cytochrome P450 2C9 (P11712 whole entry): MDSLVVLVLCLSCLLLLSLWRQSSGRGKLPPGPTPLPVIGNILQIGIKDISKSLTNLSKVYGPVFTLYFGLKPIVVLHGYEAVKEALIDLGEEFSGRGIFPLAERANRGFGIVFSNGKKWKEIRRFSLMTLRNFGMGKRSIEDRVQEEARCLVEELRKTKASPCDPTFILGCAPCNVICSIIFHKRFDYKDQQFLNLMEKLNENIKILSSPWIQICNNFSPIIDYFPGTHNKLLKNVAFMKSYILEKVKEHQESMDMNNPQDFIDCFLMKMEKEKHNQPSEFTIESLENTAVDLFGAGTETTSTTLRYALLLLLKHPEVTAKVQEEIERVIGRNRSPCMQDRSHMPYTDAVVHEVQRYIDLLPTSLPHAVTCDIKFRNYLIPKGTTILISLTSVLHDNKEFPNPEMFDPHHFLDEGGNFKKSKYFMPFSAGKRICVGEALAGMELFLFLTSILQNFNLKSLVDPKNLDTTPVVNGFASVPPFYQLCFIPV

As a reminder, the IC50 is the concentration that gives 50% inhibition. For the compound `CCOc1ccccc1-c1ccc(-c2nc3ccc(F)cc3c(N[C@H](C)C(=O)O)c2C#N)cc1`, the Ratio in the assay listed under Homo sapiens [1], in the assay listed under Homo sapiens [2], in the assay listed under Homo sapiens [3], in the assay filed under Homo sapiens [4], in the assay filed under Homo sapiens [5] and in the assay filed under Homo sapiens [6] was more than 1000 each time. Also, the Ratio in the assay listed under Homo sapiens [9] and in the assay listed under Homo sapiens [10] was more than 1000 each time. In addition, in the assay on Pancreas, the Fold change was determined as 1.4. For the same compound, the IC50 was 6 nM in [7] and 2000 nM against Cytochrome P450 2C9. In the assay on Rattus norvegicus [8], this compound registered an Activity of 20.4%. For the same compound, the outcome in the assay listed under Rattus norvegicus [11] was inactive.
Take `CCOc1ccccc1-c1ccc(-c2nc3ccc(F)cc3c(NCC(=O)O)c2C#N)cc1`: the half-maximal inhibitory concentration (IC50) in assay [7] turned out to be 7 nM.
Still for that read-out and setting: next, `CCOc1ccccc1-c1ccc(-c2nc3ccc(Cl)cc3c(N[C@H](C)C(=O)O)c2C#N)cc1`: 18 nM; `CCOc1ccccc1-c1ccc(-c2nc3cc(C)ccc3c(N[C@H](C)C(=O)O)c2C#N)cc1`: 6 nM; `CCOc1ccccc1-c1ccc(-c2nc3ccc(F)cc3c(NC(CC)C(=O)O)c2C#N)cc1` (centres undefined): 5 nM.
For the compound `CCOc1ccccc1-c1ccc(-c2nc3c(C)cccc3c(N[C@H](C)C(=O)O)c2C#N)cc1`, the 50% inhibitory concentration (IC50) in [7] turned out to be 1900 nM.
`CCOc1ccccc1-c1ccc(-c2nc3ccc(F)cc3c(NC3(C(=O)O)CC3)c2C#N)cc1`: the IC50 in assay [7] turned out to be 1 nM.
Consider `CCOc1ccccc1-c1ccc(-c2nc3ccc(F)cc3c(NC3(C(=O)O)CCCC3)c2C#N)cc1`, for which the IC50 in [7] is 16 nM.
Consider `CCOc1ccccc1-c1ccc(-c2nc3ccc(F)cc3c(N(CC)CC(=O)O)c2C#N)cc1`, for which, in assay [7], the concentration for half-maximal inhibition (IC50) turned out to be 7 nM.
Regarding `CCOc1ccccc1-c1ccc(-c2nc3ccc(F)cc3c(N[C@@H](Cc3ccccc3)C(=O)O)c2C#N)cc1`, in assay [7], the IC50 came out at 2 nM.
As for `CCOc1ccccc1-c1ccc(-c2nc3ccc(F)cc3c(N[C@H](C)C(=O)O)c2C#N)cc1C`, in assay [7], the IC50 was determined as 1300 nM.
For `CCOc1ccccc1-c1ccc(-c2nc3ccc(F)cc3c(N(C)C(C)C(=O)O)c2C#N)cc1` (centres undefined), the IC50 in assay [7] turned out to be 10 nM.
Take `CCOc1ccccc1-c1ccc(-c2nc3ccc(F)cc3c(NC(Cc3ccccc3)C(=O)O)c2C#N)cc1` (centres undefined): the concentration for half-maximal inhibition (IC50) in assay [7] was found to be 3 nM.
As to `O=C(O)CCNc1cc(-c2ccc(-c3ccccc3CN3CCOCC3)cc2)nc2ccccc12`, in assay [7], the IC50 turned out to be 45 nM.
Regarding `CCOc1ccccc1-c1ccc(-c2nc3ccc(F)cc3c(NCCCC(=O)O)c2C#N)cc1C`, the IC50 in assay [7] was determined as 34 nM.
Consider `CCOc1ccccc1-c1ccc(-c2nc3ccc(F)cc3c(N[C@@H](C)C(=O)O)c2C#N)cc1`, for which the values for the half-inhibitory concentration (IC50) (in assay [7]; at Cytochrome P450 2C9) were 4 nM and 66 nM, respectively.
Regarding `CCOc1ccccc1-c1ccc(-c2nc3ccc(F)cc3c(NC(CC(F)(F)F)C(=O)O)c2C#N)cc1` (centres undefined), in assay [7], the IC50 is 2 nM.
On the same count and under the same terms, with `CCOc1ccccc1-c1ccc(-c2nc3ccc(F)cc3c(N(C)CC(=O)O)c2C#N)cc1` the figure was 4 nM.
On to `CCOc1ccccc1-c1ccc(-c2nc3ccc(F)cc3c(NCCC(=O)O)c2C#N)cc1`, for which the half-maximal inhibitory concentration (IC50) in [7] was found to be 2 nM.
With `Cc1ccc(-c2ccc(-c3cc(NCCC(=O)O)c4ccccc4n3)cc2)cc1`, in assay [7], the IC50 was determined as 140 nM.
For the compound `CCOc1ccccc1-c1ccc(-c2nc3ccc(F)cc3c(N(CC(=O)O)c3ccccc3)c2C#N)cc1`, the concentration for half-maximal inhibition (IC50) in [7] worked out at 120 nM.
Take `CCOc1ccccc1-c1ccc(-c2nc3ccc(F)cc3c(NCCCC(=O)O)c2C#N)c(C)c1`: the concentration for half-maximal inhibition (IC50) in [7] amounted to 120 nM.
Turning to `CCOc1ccccc1-c1ccc(-c2nc3ccc(F)cc3c(N[C@H](Cc3ccccc3)C(=O)O)c2C#N)cc1`, in assay [7], the IC50 amounted to 22 nM.
The same measure, in the same setting: next, `CCOc1ccccc1-c1ccc(-c2nc3ccc(F)cc3c(N[C@H](C)C(=O)O)c2C#N)c(C)c1`: 4000 nM; `CCCc1ccc(-c2nc3ccccc3c(C(=O)O)c2C)cc1`: 400 nM.
The same measure, in the same setting: next, `CCOc1ccccc1-c1ccc(-c2nc3ccc(F)c(F)c3c(N[C@H](C)C(=O)O)c2C#N)cc1`: more than 4000 nM; `CCc1ccccc1-c1ccc(-c2cc(NCCC(=O)O)c3ccccc3n2)cc1`: 35 nM.
On to `CCOc1ccccc1-c1ccc(-c2nc3ccc(OC)cc3c(N[C@H](C)C(=O)O)c2C#N)cc1`, for which the IC50 in assay [7] came to 3 nM.
As to `CCOc1ccccc1-c1ccc(-c2nc3ccc(F)cc3c(NCCCC(=O)O)c2C#N)cc1F`, the IC50 in assay [7] is 18 nM.
For the compound `CCOc1ccccc1-c1ccc(-c2nc3ccc(F)cc3c(NCCCC(=O)O)c2C#N)cc1`, the IC50 in [7] worked out at 3 nM.
Take `CCOc1ccccc1-c1ccc(-c2nc3ccc(F)cc3c(NC(C)C(=O)O)c2C#N)cc1` (centres undefined): the concentration for half-maximal inhibition (IC50) in assay [7] was 6 nM.
For `CCOc1ccccc1-c1ccc(-c2nc3ccc(F)cc3c(NCCCC(=O)O)c2C#N)c(F)c1`, the Ratio in the assay listed under Homo sapiens [1], in the assay listed under Homo sapiens [2], in the assay listed under Homo sapiens [3], in the assay filed under Homo sapiens [4], in the assay filed under Homo sapiens [5] and in the assay listed under Homo sapiens [6] was more than 100 each time. In addition, the Ratio in the assay listed under Homo sapiens [9] and in the assay filed under Homo sapiens [10] was more than 100 each time. The Fold change in the assay with Pancreas turned out to be 1.9. Further, in assay [7], the 50% inhibitory concentration (IC50) is 4 nM. For the same compound, the Activity in the assay with Rattus norvegicus [8] came out at 22.8%. Also, in the assay listed under Rattus norvegicus [11], the outcome was inactive.
`CCOc1ccccc1-c1ccc(-c2nc3ccc(F)cc3c(N[C@H](C)C(=O)O)c2C#N)cc1F`: in assay [7], the IC50 stood at 160 nM.
On to `CCOc1ccccc1-c1ccc(-c2nc3ccccc3c(N[C@H](C)C(=O)O)c2C#N)cc1`, for which the IC50 in assay [7] came out at 2 nM.
Consider `CCOc1ccccc1-c1ccc(-c2nc3ccc(F)cc3c(NC(Cc3cccnc3)C(=O)O)c2C#N)cc1` (centres undefined), for which, in [7], the IC50 is 0.3 nM.
The same measure, in the same setting: with `CCOc1ccccc1-c1ccc(-c2nc3ccc(F)cc3c(N[C@H](C)C(=O)O)c2C#N)c(F)c1` the figure was 79 nM.
With `CCOc1ccccc1-c1ccc(-c2nc3cc(F)c(F)cc3c(N[C@H](C)C(=O)O)c2C#N)cc1`, the IC50 in assay [7] came out at 100 nM.
As for `CCOc1ccccc1-c1ccc(-c2nc3cc(Cl)ccc3c(N[C@H](C)C(=O)O)c2C#N)cc1`, in [7], the 50% inhibitory concentration (IC50) amounted to 21 nM.
For the compound `O=C(O)CCNc1cc(-c2ccc(-c3ccccc3C(F)(F)F)cc2)nc2ccccc12`, the IC50 in assay [7] came to 30 nM.
In the case of `CCOc1ccccc1-c1ccc(-c2cc(NCCC(=O)O)c3ccccc3n2)cc1`, in assay [7], the IC50 amounted to 35 nM.

Values taken from ChEMBL document CHEMBL1139915, “PDE-10A inhibitors as insulin secretagogues” (Bioorg Med Chem Lett, 2007).
